From ChEMBL document CHEMBL1944543, “A facile 'click' approach to novel 15β-triazolyl-5α-androstane derivatives, and an evaluation of their antiproliferative activities in vitro” (Bioorg Med Chem, 2012) come the findings set out here.

As a reminder, the IC50 is the point on the concentration scale where inhibition reaches its midpoint. Higher therefore signals lower potency.

The source made the active and inactive calls. No cut-off for these calls is given here. Bounds are passed on as bounds.

Data set [1] deals with HeLa. Nature of the data set: Antiproliferative activity against human HeLa cells after 72 hrs by MTT assay. It is filed as functional, cell-based. The method in brief:
(§1)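 HeLa, MCF-7 and A431 cells were kept in minimal essential medium with 10% fetal bovine serum, 1% non-essential amino acids and antibiotic-antimycotic, at 37 °C in humidified 5% CO₂. Cells were seeded at 5000 cells/well, left overnight, then given compound-containing medium. Read-out was MTT colorimetric, with cisplatin as positive control. IC₅₀ came from fitted sigmoidal dose–response curves.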

Data set [2] has as its system MCF7. Nature of the data set: Antiproliferative activity against human MCF7 cells after 72 hrs by MTT assay. Type of data set: functional, cell-based. As to conditions: MCF7, 72 h. The method in brief: as §1
For orientation: Tetrazolium dyes change colour on reduction, which living cells bring about.

The test system of data set [3] is A-431. Nature of the data set: Antiproliferative activity against human A431 cells after 72 hrs by MTT assay. It is filed as functional, cell-based. The note with it: A-431, 72 h. The method in brief:
as §1

Data set [4] has as its system HeLa. The experiment in a line: Cell cycle arrest in human HeLa cells assessed as accumulation at S phase at 3 to 10 uM after 24 hrs by flow cytometry analysis. It is filed as functional, cell-based. The method in brief:
(§2)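 HeLa cells were treated at […] for 24 or 48 h. Then 200,000 cells per condition were trypsinized, PBS-washed, fixed in cold 70% ethanol for 30 min on ice, washed twice and PI-stained for DNA. 20,000 events were recorded and subG1, G1, S and G2/M percentages computed, with subG1 taken as apoptotic. Values are means of three determinations, tested against control.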

Data set [5] relates to HeLa. The experiment in a line: Cell cycle arrest in human HeLa cells assessed as accumulation at Sub-G1 phase at 3 to 10 uM after 24 hrs by flow cytometry analysis. Type of data set: functional, cell-based. The method in brief: as §2
The test system of data set [6] is HeLa. Nature of the data set: Cell cycle arrest in human HeLa cells at 3 to 10 uM after 48 hrs by flow cytometry analysis. Type of data set: functional, cell-based. The method in brief: as §2
The subject of data set [7] is HeLa. Nature of the data set: Induction of apoptosis in human HeLa cells assessed as nuclear condensation after 24 hrs by Hoechst 33258 staining based fluorescence microscopy. It is filed as functional, cell-based. The method, boiled down: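 Near-confluent HeLa cells were seeded at 5000 cells/well and exposed for 24 h to vehicle or compound at […]. Hoechst 33258 and PI were added at final 5 and 2 µg/mL, then incubated 1 h at 37 °C.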

Data set [8] has as its system HeLa. Nature of the data set: Cellular uptake in human HeLa cells after 24 hrs by fluorescence microscopy. Type of data set: ADME, cell-based.
The test system of data set [9] is HeLa. The experiment in a line: Cell cycle arrest in human HeLa cells assessed as accumulation at G2/M phase at 3 to 10 uM after 24 hrs by flow cytometry. Type of data set: functional, cell-based. The method, boiled down:
as §2

In data set [10] the test system is HeLa. Nature of the data set: Cell cycle arrest in human HeLa cells assessed as accumulation at G2/M phase after 24 hrs by flow cytometry. It is filed as functional, cell-based. The method, boiled down:
as §2
In general terms: In flow cytometry, cells or beads pass a laser one at a time.

Regarding `CC(=O)O[C@H]1CC[C@@]2(C)[C@@H](CC[C@H]3[C@@H]4[C@H](n5cc(-c6ccc(F)cc6)nn5)C[C@H](O)[C@@]4(C)CC[C@@H]32)C1`, the IC50 in [1], in [2] and in [3] was > 30 µM throughout.
On to `CC(=O)O[C@H]1CC[C@@]2(C)[C@@H](CC[C@H]3[C@@H]4[C@H](n5cc(-c6ccc(F)cc6)nn5)CC(=O)[C@@]4(C)CC[C@@H]32)C1`, for which the results for the IC50 in data set [1], in data set [2] and in data set [3] were 11 µM, 3.39 µM and 16 µM, respectively.
As for `CCCc1ccc(-c2cn([C@@H]3CC(=O)[C@@]4(C)CC[C@H]5[C@@H](CC[C@H]6C[C@@H](OC(C)=O)CC[C@@]65C)[C@H]34)nn2)cc1`, the concentration for half-maximal inhibition (IC50) in data set [1] is 15 µM; in data set [2] it was 8.4 µM; in data set [3] it was > 30 µM.
Take `CCCc1ccc(-c2cn([C@@H]3C[C@H](O)[C@@]4(C)CC[C@H]5[C@@H](CC[C@H]6C[C@@H](OC(C)=O)CC[C@@]65C)[C@H]34)nn2)cc1`: the IC50 was 6.52 µM in data set [1], > 30 µM in data set [2] and > 30 µM in [3]. Further, the outcome in data set [4], in data set [5] and in [6] was Active. Further, the Activity entry in data set [7] was “Dose-dependent effect”. The Drug uptake result in [8] is listed as “Dose-dependent effect”. Further, the outcome in [9] was inactive.
For the compound `COc1ccc2c(c1)CC[C@H]1[C@@H]3[C@H](n4cc(-c5ccccc5)nn4)C[C@H](O)[C@@]3(C)CC[C@H]21`, the 50% inhibitory concentration (IC50) in data set [1] is > 30 µM; in data set [2], > 30 µM; in data set [3], 1.7 µM.
In the case of `COc1ccc2c(c1)CC[C@H]1[C@@H]3[C@H](n4cc(-c5ccccc5)nn4)CC(=O)[C@@]3(C)CC[C@H]21`, the concentration for half-maximal inhibition (IC50) in [1] came out at 14.9 µM; in data set [2] it was 11.3 µM; in data set [3], 4.77 µM.
As for `CC(=O)O[C@H]1CC[C@@]2(C)[C@@H](CC[C@H]3[C@@H]4[C@H](n5cc(-c6ccccc6)nn5)C[C@H](O)[C@@]4(C)CC[C@@H]32)C1`, the half-inhibitory concentration (IC50) turned out to be 7.7 µM in data set [1], 19.2 µM in [2] and 20.7 µM in [3]. The Activity result in data set [10] and in data set [7] was “Dose-dependent effect” throughout. For the same compound, the outcome in data set [5] and in [6] was Active. For the same compound, in [8], the Drug uptake result was “Dose-dependent effect”.
Regarding `CC(=O)O[C@H]1CC[C@@]2(C)[C@@H](CC[C@H]3[C@@H]4[C@H](n5cc(-c6ccccc6)nn5)CC(=O)[C@@]4(C)CC[C@@H]32)C1`, the concentration for half-maximal inhibition (IC50) in data set [1] was 9.16 µM; in data set [2] it was 1.69 µM; in data set [3], 9.69 µM. The Activity entry in data set [10] and in [7] was “Dose-dependent effect” in each case. The outcome in [5] and in [6] was Active. Besides, the Drug uptake entry in data set [8] is recorded as “Dose-dependent effect”.
`CC(=O)O[C@H]1CC[C@@]2(C)[C@@H](CC[C@H]3[C@@H]4[C@H](n5cc(-c6ccc(C)cc6)nn5)CC(=O)[C@@]4(C)CC[C@@H]32)C1`: the values for the 50% inhibitory concentration (IC50) in data set [1], in data set [2] and in [3] were 10.3 µM, 2.68 µM and 10.7 µM, respectively. The Activity entry in [10] and in [7] was “Dose-dependent effect” in each case. Besides, in [8], the Drug uptake result was “Dose-dependent effect”.
For `CC(=O)O[C@H]1CC[C@@]2(C)[C@@H](CC[C@H]3[C@@H]4[C@H](n5cc(-c6ccc(C)cc6)nn5)C[C@H](O)[C@@]4(C)CC[C@@H]32)C1`, the IC50 is 9.4 µM in data set [1], 10.3 µM in data set [2] and 22.4 µM in data set [3]. The Activity result in data set [10] and in [7] was “Dose-dependent effect” in each case. Besides, the result in data set [5] and in data set [6] was Active. In data set [8], the Drug uptake entry is given as “Dose-dependent effect”.
